In the library only some 1.4% were active in any assay of this set; here they are far more common.
APJ antagonist – antagonists of human apelin receptor APJ, primary screen, CHO-K1 cells, beta-arrestin complementation, luminescence. P35414. 330,000 compounds, 0.32% hits. inhibition, % at 20 µM;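 active = inhibition above about 40% at 20 µM, limit read from the data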;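 note: cells challenged with 10 nM apelin-13 agonist together with compound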
A3G deaminase – APOBEC3G DNA deaminase inhibitors, primary screen, biochemical, fluorescence, single-stranded DNA substrate, uHTS; DNA dC->dU-editing enzyme APOBEC-3G (Homo sapiens), Q9HC16; recombinant A3G, ssDNA deamination FAM/TAMRA fluorescence; inhibition, % at 20 µM; 330,000 compounds, 0.28% hits;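 active = inhibition of at least 40% at 20 µM, with no more than 30% in the related APOBEC3A deaminase screen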
Target sequence (Q9HC16 whole entry, looked up): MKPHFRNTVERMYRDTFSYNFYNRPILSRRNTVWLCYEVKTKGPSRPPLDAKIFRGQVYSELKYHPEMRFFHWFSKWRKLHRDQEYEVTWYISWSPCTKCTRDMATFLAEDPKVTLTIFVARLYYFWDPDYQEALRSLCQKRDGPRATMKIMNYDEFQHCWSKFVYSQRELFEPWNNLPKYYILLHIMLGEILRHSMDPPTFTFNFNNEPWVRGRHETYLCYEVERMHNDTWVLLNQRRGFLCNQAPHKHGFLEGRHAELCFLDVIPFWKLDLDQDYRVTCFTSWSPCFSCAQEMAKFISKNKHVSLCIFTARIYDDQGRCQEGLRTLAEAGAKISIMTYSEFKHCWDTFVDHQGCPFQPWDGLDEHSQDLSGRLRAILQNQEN
APOBEC3A inh – APOBEC3A ssDNA deaminase inhibitors, primary screen, selectivity assay for APOBEC3G inhibitor project, biochemical, FAM/TAMRA oligo cleavage fluorescence | DNA dC->dU-editing enzyme APOBEC-3A (Homo sapiens), P31941 | recombinant A3A, FAM/TAMRA ssDNA deamination fluorescence | inhibition, % at 20 µM | 330,000 compounds, 0.41% hits | AID 493011, 2011;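 active = at least 40% inhibition at 20 µM here, with at most 30% in a related deaminase screen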
Target sequence (P31941 whole entry, looked up): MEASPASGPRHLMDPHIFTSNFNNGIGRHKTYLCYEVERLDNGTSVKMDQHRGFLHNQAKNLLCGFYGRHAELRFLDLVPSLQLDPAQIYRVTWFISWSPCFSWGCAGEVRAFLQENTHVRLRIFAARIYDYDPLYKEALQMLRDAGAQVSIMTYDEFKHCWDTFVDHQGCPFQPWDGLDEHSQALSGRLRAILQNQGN
APJ ag – agonists of human apelin receptor APJ, primary screen, CHO-K1 cells, PathHunter beta-arrestin, luminescence | P35414 | AID 2520, 2010 | activation, % at 20 µM | 0% DMSO wells, 100% apelin | 330,000 compounds, 0.11% hits;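 active = activation more than six SD over the plate average, tested at 20 µM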
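Material: engineered CHO-K1 APJ arrestin reporter cells; amount: 1000 CHO-K1 reporter cells seeded per well; incubation: compound stimulation 90 min at 25 °C, detection 60 min; signal: luminescent beta-gal fragment complementation, chemiluminescent substrate; read-out basis: APJ agonist activity; controls: DMSO-only wells as negative, 10 nM Apelin-13 as positive control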
CXCR6 block – CXCR6 receptor inhibitors, primary screen, cell-based, beta-arrestin, luminescence, CHO-K1 PathHunter, 1536-well | C-X-C chemokine receptor type 6 (Homo sapiens), O00574 | inhibition, % at 20 µM | 360,000 compounds, 0.36% hits | AID 602244, 2012; in the data active = inhibition above about 34%, passing the limit was not always enough;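 note: antagonist mode with CXCL16 agonist at 10 nM final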
CCR6 antagonist – CCR6 receptor antagonists, primary screen, cell-based, CHO-K1, luminescence, beta-arrestin, uHTS; C-C chemokine receptor type 6 (Homo sapiens), P51684; CHO-K1 CCR6 PathHunter beta-arrestin, CCL20-stimulated; inhibition, % at 20 µM; 340,000 compounds, 0.49% hits;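 active = compounds whose inhibition of the agonist-driven luminescence signal at 20 µM reaches about 50%, limit read from the data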;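 note: cells stimulated with CCL20 at 14 nM final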
Each line names hits and unclear results; the compound was inactive in the other large screens.

O=C1C2C(C(=O)N1/N=C/c1cc([N+](=O)[O-])ccc1O)C1C=CC2C12CC2 (stereo unspecified)	none
Cc1ccc(-n2c(Cl)c(Cl)nc(Cl)c2=O)cc1	CXCR6 block 61, CCR6 antagonist 82 (no result: APJ antagonist, A3G deaminase, APOBEC3A inh, APJ ag)
O=C1C2C(C(=O)N1/N=C/c1cc(Br)cc([N+](=O)[O-])c1O)C1C=CC2C12CC2 (stereo unspecified)	CCR6 antagonist 52
Cc1ccc(N/C(N)=N/c2nc(C)cc(N3CCCCC3)n2)c(C)c1	APJ ag 28
CN1CCCN=C1/C=C/c1cccs1	none
N#C/C(=C\c1cccc([N+](=O)[O-])c1)C(=O)NCc1cccnc1	none
Cn1cc(C(=O)N2CCCC(Nc3ccc(F)cc3)C2)c2ccccc21 (stereo unspecified)	none
CCCCCCN1C=C/C(=C\C=C(C#N)C#N)c2ccccc21	APJ antagonist 65, CXCR6 block 61, CCR6 antagonist 77
COc1cc([N+](=O)[O-])cc(/C=N/NC(=O)C(C)Nc2cccc3ccccc23)c1O (stereo unspecified)	CXCR6 block 56
CC(C)SC1=NC(C)(C)C=C(/C=C/c2c(Cl)cccc2Cl)N1	CCR6 antagonist 52
CCN1/C(=C/C(C)=C/c2sc3ccccc3[n+]2CC)Sc2ccccc21	APJ antagonist 56, CXCR6 block 57, CCR6 antagonist 62
C/C(=N\NC(=S)NCc1ccccc1)c1ccc(C(C)(C)C)cc1	CCR6 antagonist 62
CCN1C(=S)N[C@@H](CCc2ccccc2)C(C(=O)OC)=C1C	none
CC(=NN1CC(=O)NC1=O)c1ccc([N+](=O)[O-])o1	none (no result: APJ antagonist, A3G deaminase, APOBEC3A inh, APJ ag)
Cc1ccc2c(c1)c(C1=c3ccccc3=NC1=O)c(O)n2C	CCR6 antagonist 51
COc1ccc(C(=O)OCC(=O)N2CCN(C(=O)c3ccco3)CC2)cc1OC	none
C[C@H](CO)N1C[C@H](C)[C@@H](CN(C)S(C)(=O)=O)Oc2c(NC(=O)c3ccncc3)cccc2C1=O	none
O=C(C(Cc1ccccc1)N1C(=O)C2C3C=CC(C3)C2C1=O)N1CCCCC1 (stereo unspecified)	CCR6 antagonist 108
COc1ccc(N2C(=O)CC(Sc3nnnn3-c3ccc(F)cc3)C2=O)cc1 (stereo unspecified)	CXCR6 block 102, CCR6 antagonist 96
O=C(NN1C(=O)/C(=C/c2cccc(O)c2)SC1=S)c1ccccc1O	none
COc1ccc(C(=O)OCCN2CCCCC2)cc1	none
O=C(O)c1cc(N=Nc2c(O)ccc3ccccc23)cc(C(=O)O)c1	CCR6 antagonist 57 (no result: APJ antagonist, A3G deaminase, APOBEC3A inh, APJ ag)
C=CCC[C@@H](Cc1ccc(F)cc1)C(=O)OC[C@@H](NC(=O)[C@H](CC=C)CC(=O)NCCO)C(C)(C)C	none
Cn1cnc([N+](=O)[O-])c1S(=O)(=O)Oc1cccc2ccccc12	CXCR6 block 49, CCR6 antagonist 74 (no result: APJ antagonist, A3G deaminase, APOBEC3A inh, APJ ag)
Cn1c(N)c(C(=O)c2cc(-c3ccccn3)nc3ccccc23)c(=O)[nH]c1=O	APJ antagonist 56
Oc1c(Br)cc(Br)c2cccnc12	CCR6 antagonist 56 (no result: APJ antagonist, A3G deaminase, APOBEC3A inh, APJ ag)
CCN1/C(=C2\C(=O)N(C)C(=S)N2C)C=Cc2cc(OC)ccc21	none
Cc1ccc(Cl)cc1N1CCN(C(=O)c2cc3c(=O)n(C)c4ccccc4c3n2C)CC1	APJ ag 13
CCCc1nnc(SCC(=O)Nc2nc(C)cs2)n1CCOC	none
CC(C)(C)c1cc(C(=O)NCC(=O)OCC(=O)c2cccc([N+](=O)[O-])c2)cc(C(C)(C)C)c1	CCR6 antagonist 57
CCn1c(-c2ccc(C(C)(C)C)cc2)n[nH]c1=S	none
O=C(C#Cc1ccccc1)c1ccc([N+](=O)[O-])cc1	CXCR6 block 71, CCR6 antagonist 55
C=CCN1C=C/C(=C\C=C(C#N)C#N)c2ccccc21	APJ antagonist 70, CXCR6 block 46, CCR6 antagonist 74
CCC(/C=C1\Oc2ccc(OC)cc2N1C)=C\c1sc2ccccc2[n+]1CCCS(=O)(=O)[O-]	none (no result: APJ antagonist, A3G deaminase, APOBEC3A inh, APJ ag)
CC(=O)c1ccc(N2CCN(CN3C(=O)CC4(CCCC4)C3=O)CC2)c(F)c1	none
COc1ccc(Nc2nc(-c3ccccc3)c(C(=O)Nc3cccnc3)s2)cc1	none
CC(CCc1ccccc1)NC(=O)COC(=O)c1ccc(S(C)(=O)=O)c([N+](=O)[O-])c1 (stereo unspecified)	CCR6 antagonist 50
O=C1C=CC(=O)N1c1cccc(-c2ccccc2)c1	CXCR6 block 72, CCR6 antagonist 76
O=C(NCc1ccc2c(c1)OCO2)c1nc(S(=O)(=O)Cc2ccccc2)ncc1Cl	CCR6 antagonist 63
O=[N+]([O-])c1ccc2nc(NN=Cc3ccc(O)cc3)sc2c1	CXCR6 block 55, CCR6 antagonist 78 (no result: APJ antagonist, A3G deaminase, APOBEC3A inh, APJ ag)
CC(Nc1cccc2ccccc12)C(=O)N/N=C/c1ccc([N+](=O)[O-])cc1 (stereo unspecified)	none
Nc1nc(-c2ccccc2)c(N=Nc2ccccc2Cl)s1	CXCR6 block 57, CCR6 antagonist 62
O=C(Nc1ccccc1N1CCCC1)c1ccccc1Cl	none
Cc1cc(=O)n2[nH]c(Nc3cccc(Cl)c3)nc2n1	none
NS(=O)(=O)c1ccc(NCc2cc(Cl)ccc2OCc2ccccc2F)cc1	CCR6 antagonist 54
COC(=O)c1ccccc1NC1=C/C(=N\S(=O)(=O)c2cccs2)c2ccccc2C1=O	CXCR6 block 42, CCR6 antagonist 54
CC(C)(C)c1cc(NCc2ccccn2)n2ncc(-c3ccccc3)c2n1	none
O=C(c1ccncc1)N1N=C(c2ccc(Cl)cc2)CC1c1ccccc1O (stereo unspecified)	none
COc1ccc(C(=O)CC(=O)C(=O)Nc2ccc(Cl)cc2)cc1	CCR6 antagonist 53 (no result: APJ antagonist, A3G deaminase, APOBEC3A inh, APJ ag)
COc1ccccc1/C=C/C=N/n1c(-c2ccc(C)cc2)n[nH]c1=S	none
COc1ccc(C=O)cc1OC(=O)N1CCOCC1	none
CC(NC(C(=O)c1ccccc1)c1ccccc1)c1ccccc1 (stereo unspecified)	CXCR6 block 37, CCR6 antagonist 78 (no result: APJ antagonist, A3G deaminase, APOBEC3A inh, APJ ag)
CCOc1ccc(N=C2C(=O)N(CN3CCOCC3)c3ccccc32)cc1	CCR6 antagonist 59
Cc1ccc(NC(=O)CN2C(=O)N/C(=C\c3cccn3-c3cccc(C(=O)O)c3)C2=O)cc1	none
CC(C)(C)NC(=O)C1CCN(C(=O)c2ccco2)CC1	none
CCCn1c(N)c(N2CCCCC2)c(=O)n(CC(=O)Nc2ccccc2C(F)(F)F)c1=O	none
